The values that follow come from ChEMBL document CHEMBL4342521 (J Med Chem, 2020).

As a reminder, the IC50 is the concentration that gives 50% inhibition.

The source made the active and inactive calls. No cut-off for these calls is given here. Bounds are passed on as bounds.

One data set deals with Trypsin (Homo sapiens) (UniProt P07477+P07478+P35030). Kind of data set: Inhibition of trypsin (unknown origin). Type of data set: protein assay.
Another data set concerns the target Histone deacetylase 4 (Homo sapiens, UniProt P56524). Kind of data set: Inhibition of recombinant human HDAC4 using Boc-Lys (trifluoroacetyl)-AMC as substrate preincubated for 1 hr followed by substrate addition and measured after 2 hrs by fluorescence based micro plate reader analysis. An outline of the steps:
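Recombinant enzyme was preincubated with serially varied inhibitor for 1 h at 30 °C. Boc-Lys(trifluoroacetyl)-AMC was then added to a final 50 μM and incubated 2 h at 30 °C. The reaction was stopped with developer containing trypsin and TSA, and fluorescence (ex 360/em 460 nm) was read 30 min later. Inhibition was taken relative to control wells and fitted to a variable-slope log(inhibitor) curve. Values are the mean of at least three experiments.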

The subject of a further data set is KM12. Nature of the data set: Antiproliferative activity against human KM12 cells assessed as reduction in cell viability after 48 hrs by CellTiter-Blue assay. Type of data set: functional. Conditions: KM12, 48 h, read-out: LC50 (the source's name). The gist of the method:
(§1)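 Cells grown in RPMI1640 with 10% FBS at 37 °C, 5% CO₂. 5,000–10,000 cells/well were pre-incubated overnight, and a time-zero CellTiter-Blue read was taken. Six 10-fold dilutions (top final 10 μM) were applied for 48 h, followed by 0.125 mg/mL CellTiter-Blue for 2–4 h. Resorufin fluorescence was read at ex 560/em 590 nm. […] Triplicates.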

A further data set deals with 786-0. Nature of the data set: Antiproliferative activity against human 786-0 cells assessed as reduction in cell viability after 48 hrs by CellTiter-Blue assay. The settings on record: 786-0, 48 h, read-out: LC50 (the source's name). Type of data set: functional. The gist of the method: as §1
(In general: The colour change of resazurin is a common sign of viable cells or microbes.)

Another data set concerns NCI-H322M. Nature of the data set: Antiproliferative activity against human NCI-H322M cells assessed as reduction in cell viability after 48 hrs by CellTiter-Blue assay. Format: functional. Conditions: read-out: LC50 (the source's name). An outline of the steps: as §1
Data set [1] deals with T1, Protein deacetylase HDAC6 (Homo sapiens, UniProt Q9UBN7).
T1 sequence (Q9UBN7 whole entry): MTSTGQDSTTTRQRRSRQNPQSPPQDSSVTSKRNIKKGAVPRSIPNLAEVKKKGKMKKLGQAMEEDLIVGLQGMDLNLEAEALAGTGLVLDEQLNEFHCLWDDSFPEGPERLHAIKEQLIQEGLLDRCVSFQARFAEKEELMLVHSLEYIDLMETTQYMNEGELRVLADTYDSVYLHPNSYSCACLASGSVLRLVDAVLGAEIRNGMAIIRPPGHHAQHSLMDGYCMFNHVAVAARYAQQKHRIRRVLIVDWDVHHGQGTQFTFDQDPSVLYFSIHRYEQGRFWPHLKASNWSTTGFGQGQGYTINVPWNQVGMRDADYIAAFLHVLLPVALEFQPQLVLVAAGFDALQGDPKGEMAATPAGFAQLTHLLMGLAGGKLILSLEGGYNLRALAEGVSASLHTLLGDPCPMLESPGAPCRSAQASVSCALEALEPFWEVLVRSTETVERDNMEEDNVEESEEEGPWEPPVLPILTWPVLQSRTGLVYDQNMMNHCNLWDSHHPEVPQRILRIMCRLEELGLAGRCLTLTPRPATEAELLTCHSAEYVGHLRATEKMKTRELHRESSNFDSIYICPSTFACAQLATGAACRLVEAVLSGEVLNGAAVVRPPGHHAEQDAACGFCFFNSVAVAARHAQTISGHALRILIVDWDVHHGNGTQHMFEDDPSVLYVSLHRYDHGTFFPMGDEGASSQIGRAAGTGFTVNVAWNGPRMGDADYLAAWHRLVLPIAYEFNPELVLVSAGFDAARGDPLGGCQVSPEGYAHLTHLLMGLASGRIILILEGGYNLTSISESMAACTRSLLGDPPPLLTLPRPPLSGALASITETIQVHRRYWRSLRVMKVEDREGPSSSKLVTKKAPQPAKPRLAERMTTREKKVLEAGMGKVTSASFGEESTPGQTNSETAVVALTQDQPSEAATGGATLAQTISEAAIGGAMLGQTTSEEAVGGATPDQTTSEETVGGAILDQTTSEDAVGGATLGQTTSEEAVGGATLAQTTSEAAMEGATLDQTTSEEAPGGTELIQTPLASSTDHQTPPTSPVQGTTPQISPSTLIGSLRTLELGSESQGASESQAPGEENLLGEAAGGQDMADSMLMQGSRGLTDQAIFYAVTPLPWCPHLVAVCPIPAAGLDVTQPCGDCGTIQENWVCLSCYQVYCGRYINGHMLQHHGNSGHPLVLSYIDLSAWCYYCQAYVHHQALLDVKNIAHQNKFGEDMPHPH
Kind of data set: Inhibition of recombinant HDAC6 (unknown origin) using Boc-Lys(acetyl)-AMC as substrate preincubated for 1 hr followed by substrate addition and measured after 2 hrs by fluorescence based micro plate reader analysis.

Another data set has as its system UACC-62. Nature of the data set: Antiproliferative activity against human UACC62 cells assessed as reduction in cell viability after 48 hrs by CellTiter-Blue assay. Format: functional. Conditions: UACC-62, 48 h, read-out: LC50 (the source's name). An outline of the steps:
(§2)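 NCI-60 panel lines grown in RPMI1640 with 10% FBS at 37 °C, 5% CO₂. Seeded at 5,000–10,000 cells/well and pre-incubated overnight. Exposed for 48 h to six 10-fold dilutions (top final 10 μM), with a time-zero plate read at dosing. CellTiter-Blue (0.125 mg/mL) for 2–4 h, fluorescence 560/590 nm, triplicate curves.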

In a further data set the test system is COLO 205. Nature of the data set: Antiproliferative activity against human COLO205 cells assessed as reduction in cell viability after 48 hrs by CellTiter-Blue assay. Conditions: COLO 205, 48 h, read-out: LC50 (the source's name). Format: functional. An outline of the steps:
as §1

A further data set deals with MV4-11. Kind of data set: Induction of apoptosis in human MV4-11 cells assessed as cell death at 200 nM after 24 hrs in presence of 50 uM z-VAD by CellTiter-blue dye based spectrophotometric analysis. Format: functional. An outline of the steps: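 MV4-11 cells grown 12 h, then given 200 nM test agent alone or with z-VAD, chloroquine (5 μM) or wortmannin (100 nM) for 24 h. Viability by CellTiter-Blue (0.125 mg/mL, 2–4 h), resorufin fluorescence 560/590 nm, compared with t = 0 wells; n = 3.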

Data set [2] in a line: Mutagenecity in Salmonella typhimurium TA100 at 10 uM in presence of S9 liver homogenate after 2 to 3 days by mini-Ames test. Format: toxicity. Conditions: salmonella enterica subsp. enterica serovar typhimurium, s9, 10 µM. The gist of the method: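 Compound was tested at a final 10 μM undiluted plus four serial dilutions, with S9 mix and glucose/biotin/trace-histidine exposure solution, for 100 min at 37 °C. Reversion medium was added and cultures dispensed to 96 wells for 2–3 days at 37 °C. Yellow or partial-yellow wells were scored positive; 2-aminoanthracene was the positive control.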

The test system of a further data set is Malme-3M. Kind of data set: Antiproliferative activity against human MALME-3M cells assessed as reduction in cell viability after 48 hrs by CellTiter-Blue assay. Format: functional. The settings on record: read-out: LC50 (the source's name). The gist of the method: as §1
Another data set relates to HL-60(TB). Kind of data set: Antiproliferative activity against human HL-60(TB) cells assessed as reduction in cell viability after 48 hrs by CellTiter-Blue assay. Format: functional. The settings on record: HL-60, 48 h, read-out: LC50 (the source's name). The gist of the method:
as §1

The next data set relates to T47D. Nature of the data set: Antiproliferative activity against human T47D cells assessed as reduction in cell viability after 48 hrs by CellTiter-Blue assay. Format: functional. Conditions: read-out: LC50 (the source's name). The gist of the method: as §2

Histone deacetylase 4, sequence (P56524 whole entry): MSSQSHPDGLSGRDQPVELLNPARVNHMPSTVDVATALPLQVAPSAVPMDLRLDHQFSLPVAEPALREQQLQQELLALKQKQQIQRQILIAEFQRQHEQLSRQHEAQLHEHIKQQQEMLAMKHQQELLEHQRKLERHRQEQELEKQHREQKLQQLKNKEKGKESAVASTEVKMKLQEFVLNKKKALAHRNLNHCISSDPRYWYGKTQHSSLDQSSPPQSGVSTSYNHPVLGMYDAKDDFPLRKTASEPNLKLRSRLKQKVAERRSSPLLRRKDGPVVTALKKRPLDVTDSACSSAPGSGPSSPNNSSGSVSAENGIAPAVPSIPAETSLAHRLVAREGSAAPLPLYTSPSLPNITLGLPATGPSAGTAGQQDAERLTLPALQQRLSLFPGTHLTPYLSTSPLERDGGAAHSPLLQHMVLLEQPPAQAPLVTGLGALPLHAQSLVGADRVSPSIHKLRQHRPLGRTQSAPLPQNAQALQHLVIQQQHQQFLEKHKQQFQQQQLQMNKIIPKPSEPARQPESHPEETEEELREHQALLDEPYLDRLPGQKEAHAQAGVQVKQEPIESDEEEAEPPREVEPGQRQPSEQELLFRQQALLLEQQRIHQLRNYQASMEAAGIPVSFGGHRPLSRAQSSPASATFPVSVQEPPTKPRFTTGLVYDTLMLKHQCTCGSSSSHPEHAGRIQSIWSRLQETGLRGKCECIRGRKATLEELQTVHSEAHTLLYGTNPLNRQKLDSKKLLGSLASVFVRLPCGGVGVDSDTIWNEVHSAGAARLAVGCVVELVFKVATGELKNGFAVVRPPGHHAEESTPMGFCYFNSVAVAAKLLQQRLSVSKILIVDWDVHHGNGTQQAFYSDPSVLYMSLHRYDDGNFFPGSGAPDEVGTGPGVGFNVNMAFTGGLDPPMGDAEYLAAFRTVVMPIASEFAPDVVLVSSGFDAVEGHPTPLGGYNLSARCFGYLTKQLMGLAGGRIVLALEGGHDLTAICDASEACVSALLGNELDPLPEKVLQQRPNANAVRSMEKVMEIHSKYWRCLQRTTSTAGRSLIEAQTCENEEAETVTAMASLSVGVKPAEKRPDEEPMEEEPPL

Regarding `CCCNNC(=O)/C=C/c1ccc(CNCCc2c(C)[nH]c3ccccc23)cc1.O=C(O)C(F)(F)F`, the inhibition entry at Trypsin (Homo sapiens) was “inactive”. In addition, the half-inhibitory concentration (IC50) is greater than 10 µM at Histone deacetylase 4 and greater than 50 µM in data set [1]. The CC50 in the data set with KM12 is greater than 10 µM; with 786-0 it was greater than 10 µM; with NCI-H322M, greater than 10 µM; with UACC-62, 0.589 µM; in the data set with COLO 205 it was 0.66 µM; in the data set with Malme-3M, greater than 10 µM. For the same molecule, the CC50 in the data set on HL-60(TB) and in the data set with T47D was greater than 10 µM in each case. Further, in the data set on MV4-11, the result was inactive. In addition, the Activity result in data set [2] is listed as “Non-Toxic”.
